# S100A4 inh HTS – inhibitors of S100A4-myosin IIA peptide binding, primary screen, biochemical, fluorescence polarization, TAMRA-MyoIIA peptide. Protein S100-A4 (Homo sapiens), P26447. inhibition, % at 10.7 µM. 360,000 compounds, 0.14% hits. AID 652163, 2013;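 active = mean inhibition of at least 70% across replicates, with every replicate also reaching that level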
# Target sequence (P26447 whole entry, looked up): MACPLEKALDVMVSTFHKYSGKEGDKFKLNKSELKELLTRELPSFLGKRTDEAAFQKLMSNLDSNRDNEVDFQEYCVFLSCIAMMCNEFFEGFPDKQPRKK
#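 Material: S100A4 monomer (human). Medium: Calcium-containing HEPES buffer, pH 7.2. Probe or stimulus: labelled myosin peptide probe, 5 nM. Compound dosing: one concentration per compound. Timing: polarization read 5 min after assay mix addition, stable 5–60 min. Benchmarks: DMSO as neutral control, TFP as positive control.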
# FGF22 binding – binders of human FGF22 protein, primary screen, FGF22 synaptogenesis inhibitor project, biophysical, thermal shift, single point; Fibroblast growth factor 22 (Homo sapiens), Q9HCT0; recombinant FGF22 thermal shift, SYPRO orange fluorescence; percent of sucrose octasulfate shift, DMSO zero; activity (Tm shift, normalised), % at 9.99 µM; 340,000 compounds, 1.5% hits;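 active = mean Tm shift, scaled 0 neutral to 100 positive control, at about 1.3% or above, every replicate too, limit read from the data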
# Target sequence (Q9HCT0 whole entry, looked up): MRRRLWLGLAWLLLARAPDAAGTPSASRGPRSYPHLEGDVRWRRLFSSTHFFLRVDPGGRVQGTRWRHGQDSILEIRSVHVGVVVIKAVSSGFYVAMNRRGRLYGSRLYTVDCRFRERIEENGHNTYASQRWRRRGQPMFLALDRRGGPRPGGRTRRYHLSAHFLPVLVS
# dFosB act – activators of delta FosB homodimer, primary screen, biochemical, fluorescence polarization, TAMRA-CDK5 oligo, single point; Protein FosB (Mus musculus), P13346; purified delta FosB; percent of positive-control signal above neutral wells; activation, % at 25 µM; 340,000 compounds, 0.99% hits;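 active = mean activation above about 17%, with every replicate also reaching it, limit read from the data, passing the limit was not always enough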
# Target sequence (P13346 whole entry, looked up): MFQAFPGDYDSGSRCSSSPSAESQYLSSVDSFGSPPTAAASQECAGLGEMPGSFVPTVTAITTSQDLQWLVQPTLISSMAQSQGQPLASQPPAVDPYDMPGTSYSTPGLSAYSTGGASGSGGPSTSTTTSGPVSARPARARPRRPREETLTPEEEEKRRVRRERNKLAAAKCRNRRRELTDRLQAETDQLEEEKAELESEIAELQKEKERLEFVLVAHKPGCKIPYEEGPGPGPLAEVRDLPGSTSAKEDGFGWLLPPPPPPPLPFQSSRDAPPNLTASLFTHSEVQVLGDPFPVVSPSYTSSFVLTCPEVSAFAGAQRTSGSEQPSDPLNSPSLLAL
# CFTR F508del cor – F508del CFTR correction, initial screen, CFBE line, single point; AID 720511, 2013; activity (quench increase), % at 7.58 µM; CFBE cells, YFP halide quenching; stimulated with forskolin plus potentiator P3; % fluorescence drop versus neutral controls; 350,000 compounds, 0.36% hits;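 active = mean added fluorescence quench of at least 8% versus neutral control, with both replicates also reaching 8%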;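 note: cells transiently co-express mutant CFTR-F508del with the halide-sensitive YFP; corrector assay measuring rescue of mutant channel to the surface after 24 h compound exposure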
# A number is an active result; i = inactive; nt = no result given. This is a sample that favours compounds with a hit; in the whole collection about 2.2% have one here.
SMILES,S100A4 inh HTS,FGF22 binding,dFosB act,CFTR F508del cor
COc1ccc(S(=O)(=O)N2C(=O)/C(=C3\SC(N)=NC3=O)c3ccccc32)cc1,i,i,24,i
C[C@@H]1CN([C@@H](C)CO)C(=O)c2cccc(NC(=O)C3CC3)c2O[C@@H]1CN(C)Cc1ccc(C(F)(F)F)cc1,i,i,nt,i
Cc1ccc(NC(=O)Cc2c(F)cccc2Cl)cc1S(=O)(=O)N1CCOCC1,i,i,i,i
C/C=C/c1ccc([C@H]2[C@@H](CO)N(CC3CCOCC3)C23CN(S(=O)(=O)CC)C3)cc1,i,i,nt,i
COc1cc(C(=O)N2CCN(c3ccccc3)CC2)c([N+](=O)[O-])cc1OC,i,43,i,i
CC(=O)Nc1cc2c(cc1Cl)-c1ccc(F)cc1C2O (configuration not stated),i,44,i,i
Cc1cc(/C=C2/SC(=S)N(c3ccc([N+](=O)[O-])cc3)C2=O)c(C)n1-c1cccnc1,i,43.4,i,i
O=C1NCCN(Cc2ccc(Cl)c(F)c2)C1CC(=O)N1CCCO1 (configuration not stated),i,43,i,i
CC(C)NC(=O)Nc1ccc2c(c1)C(=O)N([C@H](C)CO)C[C@@H](C)[C@H](CN(C)S(=O)(=O)c1ccccc1)OCCCC[C@@H](C)O2,121,i,nt,i
CCCNC(=O)C[C@@H]1CC[C@H]2[C@H](COc3ccc(NC(=O)c4cc(F)cc(F)c4)cc3C(=O)N2C)O1,nt,i,nt,i
O=C(c1ccc(Br)o1)N1CCN(c2ccc3nnc(-c4ccccc4)n3n2)CC1,i,i,i,i
CCOc1ccccc1NC(=O)c1nc(-c2ccccc2)oc1C,i,43,i,i
FC(F)Sc1ccc(NC(=S)NCc2ccccc2)cc1,i,43,i,i
N#Cc1c(NCCN)nc(NCc2ccccc2)c2c1CCN(Cc1ccccc1)C2,nt,nt,24,nt
CCn1nc(C(=O)OCC(=O)N(CC(C)C)c2c(N)n(Cc3ccccc3)c(=O)[nH]c2=O)c2ccccc2c1=O,i,9.2,i,i
COc1ccc(S(=O)(=O)N(C)C[C@H]2Oc3c(NC(=O)Nc4ccccc4)cccc3C(=O)N([C@@H](C)CO)C[C@H]2C)cc1,nt,nt,nt,i
CNC[C@H]1Oc2cc(C#CCC(C)C)ccc2S(=O)(=O)N([C@H](C)CO)C[C@@H]1C,i,i,nt,i
COc1ccc2nc3cc(Cl)ccc3c(Nc3cc(C(C)C)c(O)cc3C)c2c1,i,i,89,i
Cc1cccc(Nc2nc(NCCCN3CCOCC3)nc(N)c2[N+](=O)[O-])c1,i,i,37,i
CN1C(=O)c2cc(NC(=O)Cc3cccs3)ccc2OC[C@H]2O[C@H](CC(=O)N[C@H]3CCN(Cc4ccccc4)C3)CC[C@@H]21,96,i,nt,nt
O=C(CCN1C(=O)C2C3C=CC(C3)C2C1=O)N1CCCCC1 (configuration not stated),i,43.2,i,i
O=C(c1ccccn1)N1CC[C@@H]2[C@@H](CO)Nc3ccc(-c4ccccc4)cc3[C@@H]21,i,i,nt,i
CCC(=O)c1ccc(OCC(O)CNC2CCCC2)cc1 (configuration not stated),i,i,16.1,i
O=C(Nc1ccc(F)cc1)C1CC(=O)n2c(nc3ccccc32)N1 (configuration not stated),nt,nt,i,nt
CCCC#Cc1cnc2c(c1)C(=O)N([C@H](C)CO)C[C@H](C)[C@H](CN(C)Cc1ccncc1)O2,i,i,nt,nt
SMILES,S100A4 inh HTS,FGF22 binding,dFosB act,CFTR F508del cor
Cc1ccccc1S(=O)(=O)N1CC[C@@H]2[C@H]1c1cc(C#Cc3ccccc3)ccc1N[C@@H]2CO,i,i,nt,i
Cc1cc(C)cc(NC(=O)CC2Oc3ccc(C)cc3NC2=O)c1 (configuration not stated),i,i,32,i
CCCCOC(=O)/C(=C/c1cn(C)c2ccccc12)NC(=O)c1ccc(OC)cc1,i,i,i,i
C[C@@H]1CN([C@H](C)CO)C(=O)c2ccccc2-c2ccccc2CO[C@@H]1CN(C)S(=O)(=O)c1ccccc1C#N,i,i,nt,i
COc1cccc(NC(=O)N[C@H]2C=C[C@H](CC(=O)Nc3ccc(-c4ccccc4)cc3)O[C@@H]2CO)c1,i,i,nt,i
Cc1noc(C)c1NC(=O)Nc1cccc2c1O[C@@H](CN(C)Cc1ccncc1)[C@@H](C)CN([C@@H](C)CO)C2=O,i,i,nt,i
O=C(C1CC1)N1CC2(C1)[C@H](c1ccccc1)[C@@H](CO)N2C(=O)CC1CC1,i,nt,nt,i
COc1ccc(NC(=O)Nc2ccc3c(c2)C(=O)N([C@@H](C)CO)C[C@H](C)[C@@H](CN(C)S(=O)(=O)c2cccs2)OCCCC[C@@H](C)O3)cc1,i,i,nt,i
CC(C)=CCN1CCN(Cc2nc(-c3ccc(F)cc3)cs2)CC1CCO (configuration not stated),i,i,i,i
COc1ccc(C(CNC(=O)c2cccc(S(=O)(=O)N3CCc4ccccc43)c2)N(C)C)cc1 (configuration not stated),i,43.0,i,i
CCC(=O)Nc1ccc2c(c1)OC[C@H](C)N(Cc1ccncc1)C[C@@H](C)[C@@H](OC)CN(C)C2=O,i,i,nt,i
O=[N+]([O-])c1ccccc1S(=O)(=O)N/C(=N/S(=O)(=O)c1ccccc1)c1ccccc1,i,43.3,i,i
NS(=O)(=O)c1cccc(NC(=O)COC(=O)Cc2ccc(S(=O)(=O)N3CCCCC3)s2)c1,i,43,i,i
Cc1ccc(S(=O)(=O)N(C)C[C@@H]2Oc3ccc(NC(=O)CCC(F)(F)F)cc3C(=O)N([C@H](C)CO)C[C@@H]2C)cc1,i,i,nt,i
CCOC(=O)N1CCC(N2CCCC(CO)(Cc3cccc(OC)c3)C2)CC1 (configuration not stated),i,43.3,i,i
Cn1c(-c2ccccc2)cccc1=O,nt,nt,i,nt
CS(=O)(=O)N1CCN(c2ccccc2NC(=S)NC(=O)c2cccs2)CC1,i,43.4,i,i
CCOc1cc2c(cc1OCC)C(c1ccc(F)cc1)NCC2 (configuration not stated),i,i,i,i
c1ccc(CCN(Cc2ccccc2)Cc2nc(C3CC3)no2)cc1,i,i,i,8.9
